These results are taken from article PMC12799549 (Drug Metabolism and Disposition, 2025).

The test system of one assay is HEK293 cells. The assay is described as follows: MTT cell viability, HEK293. The assay is classed as cell-based, human. The conditions noted are these: for % resistant: plateau of biphasic curve fit, mean ± SEM; for concentration required to impact the remaining (resistant) cells: biphasic viability profile. The gist of the method: (§1)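 Cells seeded at 1.1 × 10^5/well in complete medium; 1 h later, medium with a range of test compound concentrations added for 48 h at 37 °C, 5% CO2. Vehicle is DMSO-only medium (100%), and compound medium without cells is background (0%). MTT 1 mg/mL in Dulbecco's PBS for 90 min; formazan dissolved in DMSO, A570. Biphasic curves fitted to a 2-site model: plateau gives % resistant, with a LogEC50 per phase. n = 5.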

Another assay has as its system ENT1KO cells. The assay is described as follows: MTT cell viability, ENT1KO. The format is cell-based, human. The conditions noted are these: 48 h; for % resistant: ENT1KO, plateau of biphasic curve fit; for EC50: Homo sapiens. The method in brief:
as §1

The next assay has as its system E1E2KO cells. The assay is described as follows: MTT cell viability, E1E2KO. The assay is classed as cell-based, human. The conditions noted are these: 48 h; for % resistant: E1E2KO, plateau of biphasic curve fit; for EC50: Homo sapiens. The gist of the method:
as §1

Another assay concerns ENT2KO cells. The assay is described as follows: MTT cell viability, ENT2KO. The format is cell-based, human. The conditions noted are these: 48 h; for % resistant: plateau of biphasic curve fit. The gist of the method: as §1
The target of assay [1] is T1, ENT2 (Homo sapiens, UniProt Q14542).
T1 sequence (Q14542 1-456): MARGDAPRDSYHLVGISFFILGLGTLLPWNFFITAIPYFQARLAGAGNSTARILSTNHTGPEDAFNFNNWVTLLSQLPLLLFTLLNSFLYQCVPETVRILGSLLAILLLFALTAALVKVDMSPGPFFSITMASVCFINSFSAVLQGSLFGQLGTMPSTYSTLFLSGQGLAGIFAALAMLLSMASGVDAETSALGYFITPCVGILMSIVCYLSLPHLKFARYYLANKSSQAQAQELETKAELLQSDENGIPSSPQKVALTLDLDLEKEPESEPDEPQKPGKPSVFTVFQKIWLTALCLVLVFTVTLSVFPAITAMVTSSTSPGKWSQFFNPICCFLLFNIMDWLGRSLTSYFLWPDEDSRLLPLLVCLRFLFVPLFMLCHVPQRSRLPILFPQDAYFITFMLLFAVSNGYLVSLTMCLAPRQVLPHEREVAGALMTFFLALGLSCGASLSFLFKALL
The assay is described as follows: Inhibition of [3H]2-chloroadenosine uptake in ENT1KO cells. The format is cell-based.

Assay [2] has as its target T1, ENT2. Kind of assay: [3H]2-chloroadenosine transport kinetics, ENT2-mediated uptake. The format is cell-based. The gist of the method:
(§2)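 Trypsin/EDTA-detached cells were suspended in sodium-free N-methylglucamine buffer, pH 7.4, with 0.1% DMSO, 100 nM NBMPR or 5 mM adenosine, 15 min at room temperature. Uptake of varied [3H]2-chloroadenosine ran 10 s and was stopped by spinning through silicone:mineral oil; NaOH-digested pellets were scintillation-counted. Cell volume came from [3H]-water. ENT2 = NBMPR minus adenosine condition; ENT1 = mediated minus ENT2. Michaelis-Menten Km/Vmax; 5 experiments, duplicate.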

Assay [3] addresses T2, ENT1 (Homo sapiens, UniProt Q99808).
T2 sequence (Q99808 1-456): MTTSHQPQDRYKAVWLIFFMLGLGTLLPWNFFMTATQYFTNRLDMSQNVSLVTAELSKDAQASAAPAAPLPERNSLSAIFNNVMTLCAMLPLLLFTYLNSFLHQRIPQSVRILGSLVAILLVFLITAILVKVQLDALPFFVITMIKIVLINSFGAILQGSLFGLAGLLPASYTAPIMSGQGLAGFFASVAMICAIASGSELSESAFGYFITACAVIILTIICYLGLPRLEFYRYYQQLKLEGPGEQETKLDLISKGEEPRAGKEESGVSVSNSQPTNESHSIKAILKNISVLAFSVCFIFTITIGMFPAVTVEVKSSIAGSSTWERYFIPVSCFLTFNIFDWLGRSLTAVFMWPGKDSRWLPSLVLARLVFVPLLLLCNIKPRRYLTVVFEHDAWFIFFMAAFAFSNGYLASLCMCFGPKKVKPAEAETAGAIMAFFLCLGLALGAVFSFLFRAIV
Kind of assay: [3H]2-chloroadenosine transport kinetics, ENT1-mediated uptake. The assay is classed as cell-based. The settings on record: for Vmax of ENT1-mediated uptake: 10 s uptake. The method in brief: as §2

Another assay relates to ENT1 and ENT2. The assay is classed as cell-based, human. The conditions noted are these: HEK293 cells; 10 μM substrate, 15 s uptake; printed as logIC50 (negative).
For assay [4], the target named is T2, ENT1. The assay is described as follows: Inhibition of [3H]2-chloroadenosine uptake in ENT2KO cells. The format is cell-based. The settings on record: comparison of ENT2KO cells (ENT1) with ENT1KO cells (ENT2).
The mark [5] stands for this setting: read-out: LogEC50-1 (converted).
Where [6] appears, read: read-out: LogEC50-2 (converted).

Read-outs that look alike come from different tables or passages of the source. Marks after values point to notes of the source that are not given here.

For the compound `Nc1ccn([C@@H]2O[C@H](CO)[C@@H](O)[C@@H]2O)c(=O)n1` [Cytarabine, cytarabine], the “% resistant” value is given as 51 ± 2% in the assay with HEK293 cells (48 h, n = 5); 37 ± 3 ^b % in the assay on ENT1KO cells; “Monophasic” in the assay on E1E2KO cells; “Monophasic” with ENT2KO cells. For the same compound, the “concentration required to impact the remaining (resistant) cells” value with HEK293 cells was > 300 µM. The EC50 in the assay with ENT1KO cells (setting [5]) was 2.34 µM; in the assay on ENT1KO cells (setting [6]), 4570 µM; in the assay with E1E2KO cells (setting [6]), 11200 µM. Besides, in the assay with ENT2KO cells, the “sensitivity of ENT2KO cells to the drug” value is given as “almost completely resistant”.

For the compound `Nc1nc(Cl)nc2c1ncn2[C@H]1C[C@H](O)[C@@H](CO)O1` [Cladribine, cladribine], the LogEC50-1 in the assay on HEK293 cells (48 h, high affinity phase, given as logEC50 (negative)) is −5.11 ± 0.07; in the assay on ENT2KO cells (high affinity phase, given as logEC50 (negative)), −4.51 ± 0.07 ^b. In addition, the “% resistant” value is reported as “Monophasic” with HEK293 cells (48 h, n = 5); “Monophasic” in the assay with ENT1KO cells; “Monophasic” with E1E2KO cells; “Monophasic” in the assay on ENT2KO cells. Also, the figures for the EC50 with ENT1KO cells (setting [5]) and in the assay on E1E2KO cells (setting [5]) were 3.98 µM and 16.6 µM, respectively.

In the case of `Nc1nc(Cl)nc2c1ncn2[C@@H]1O[C@H](CO)[C@@H](O)[C@@H]1F` [Clofarabine, clofarabine], the “% resistant” value in the assay with HEK293 cells (48 h, n = 5) was 21 ± 2%; in the assay with HEK293 cells (48 h, n = 5, listed as clofarabine), “approximately 20%”; in the assay on ENT1KO cells, 6 ± 2 ^b %; with E1E2KO cells, “Monophasic”; with ENT2KO cells, 70 ± 3 ^b %. In the assay with HEK293 cells, the “concentration required to impact the remaining (resistant) cells” value was > 300 µM. The EC50 in the assay on ENT1KO cells (setting [5]) is 0.174 µM; in the assay on E1E2KO cells (setting [5]), 138 µM. In addition, in the assay with ENT2KO cells, the “sensitivity of ENT2KO cells to the drug” value was “almost completely resistant”. Also, the Ki (commonly the equilibrium dissociation constant of an inhibitor or competing ligand from its target) at ENT2 [1] amounted to 75 ± 49 µM.

With `[3H]c1nc2c(N)nc(Cl)nc2n1[C@@H]1O[C@H](CO)[C@@H](O)[C@H]1O` [[^3H]2-chloroadenosine, [8-^3H]2-Chloroadenosine], the ENT2-mediated uptake result on ENT2 [2] (E1E2KO cells) is “no ENT1-mediated or ENT2-mediated uptake”; at ENT2 [2] (ENT2KO cells), “no detectable ENT2-mediated uptake”. In addition, the ENT1-mediated uptake entry at ENT1 [3] (E1E2KO cells) is “no ENT1-mediated or ENT2-mediated uptake”. In addition, the figures for the “Vmax of ENT1-mediated uptake” value at ENT1 [3] (ENT2KO cells) and on ENT1 [3] (HEK293 cells) were 4.8 ± 0.6 pmol/μL per second and 3.2 ± 0.3 pmol/μL per second, respectively.

At ENT2 [1], `Nc1ncnc2c1ncn2[C@@H]1O[C@H](CO)[C@@H](O)[C@@H]1O` [Vidarabine] returned an inhibition constant Ki of 60 ± 24 µM.

On to `O=[N+]([O-])c1ccc(CSc2ncnc3c2ncn3[C@@H]2O[C@H](CO)[C@@H](O)[C@H]2O)cc1` [NBMPR, nitrobenzylmercaptopurine riboside (nitrobenzylthioinosine)], for which the “concentration required to obtain any inhibition of [3H]2-chloroadenosine uptake” value at ENT2 [1] (ENT1KO cells) was > 1 µM. For the same compound, at ENT2 [1] (ENT1KO cells, 10 μM substrate, 15 s uptake, printed as logIC50 (negative)), the “logIC50, inhibition of [3H]2-chloroadenosine uptake” value is given as ~−5.5 ± 0.1 M.

Take `COc1cc(C(=O)OCCCN2CCCN(CCCOC(=O)c3cc(OC)c(OC)c(OC)c3)CC2)cc(OC)c1OC` [Dilazep, dilazep]: on ENT2 [1], the midpoint of inhibition, the IC50, lay at 6.31 µM.

For `Nc1ccn([C@@H]2O[C@H](CO)[C@@H](O)C2(F)F)c(=O)n1` [Gemcitabine, gemcitabine], the “% resistant” value with HEK293 cells (48 h, n = 5) is listed as 33 ± 4%; in the assay on ENT1KO cells, 14 ± 2 ^b %; in the assay with E1E2KO cells it was “Monophasic”; in the assay on ENT2KO cells, 76 ± 3 ^b %. Further, in the assay on HEK293 cells, the “concentration required to impact the remaining (resistant) cells” value was > 300 µM. Moreover, the results for the EC50 in the assay with ENT1KO cells (setting [5]), in the assay on ENT1KO cells (setting [6]) and in the assay with E1E2KO cells (setting [6]) were 0.0427 µM, 468 µM and 1820 µM, respectively. Further, in the assay with ENT2KO cells, the “sensitivity of ENT2KO cells to the drug” value is on record as “almost completely resistant”.

Regarding `Nc1nc2nc[nH]c2c(=S)[nH]1` [6-thioguanine], in the assay on HEK293 cells, the “concentration required to impact the remaining (resistant) cells” value was > 300 µM. Also, the results for the “% resistant” value in the assay on ENT1KO cells, with E1E2KO cells and with ENT2KO cells were 10 ± 3%, “Monophasic” and 25 ± 5%, respectively. The EC50 with ENT1KO cells (setting [5]) was 1.7 µM; with E1E2KO cells (setting [5]), 77.6 µM.

In the case of `OCCN(CCO)c1nc(N2CCCCC2)c2nc(N(CCO)CCO)nc(N3CCCCC3)c2n1` [DY, Dipyridamole], on ENT2 [1], 0.501 µM corresponded to half-maximal inhibition (IC50). The “logIC50, monophasic inhibition of [3H]2-chloroadenosine uptake” value in the assay on ENT1 and ENT2 was −6.6 ±.01 M.

Consider `Sc1ncnc2nc[nH]c12` [6-mercaptopurine], for which the “concentration required to impact the remaining (resistant) cells” value with HEK293 cells is > 300 µM. Besides, the results for the “% resistant” value in the assay with ENT1KO cells, in the assay with E1E2KO cells and in the assay on ENT2KO cells were 66 ± 4 ^b %, 70 ± 4 ^b % and 41 ± 3%, respectively. Moreover, the EC50 is 2.95 µM with ENT1KO cells (setting [5]) and 26.3 µM in the assay with E1E2KO cells (setting [5]).

For `O=c1[nH]cc(F)c(=O)[nH]1` [5-fluorouracil], the “% resistant” value in the assay on HEK293 cells (48 h, n = 5) is “Monophasic”; in the assay on ENT1KO cells, “Monophasic”; in the assay on E1E2KO cells, 48 ± 10%; with ENT2KO cells, “Monophasic”. The EC50 was 8.51 µM with ENT1KO cells (setting [5]), 7.76 µM with E1E2KO cells (setting [5]) and 1070 µM in the assay on E1E2KO cells (setting [6]).

In the case of `Nc1nc2c(ncn2[C@@H]2O[C@H](CO)[C@@H](O)[C@H]2O)c(=O)[nH]1` [Guanosine, guanosine], on ENT1 [4], the “relative affinity for ENT1 versus ENT2” value is “significantly higher affinity for ENT1 over ENT2”.
